According to ChEMBL document CHEMBL4680371, “Design and Structure-Activity Relationship of a Potent Furin Inhibitor Derived from Influenza Hemagglutinin” (ACS Med Chem Lett, 2021):
Calls of active or inactive are those of the source. The rule behind the calls is not given here. Where a SMILES comes first, the peptide text is derived from it.

Tests used:
[1] = Stability of the compound in CD1 mouse plasma assessed as intact compound remaining measured after 2 mins by LC-MS/MS analysis; format: ADME, cell-free; settings: read-out: Stabilty
How it was run: (§1)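 Peptide incubated ex vivo in mouse plasma at 37 °C and sampled at several time points, using the ng/mL concentration range. Intact peptide quantified by high-resolution mass spectrometry and expressed as percentage remaining; t1/2 derived from the time course. Each time point run in triplicate; mean and mean ± SD reported.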

Furin [2] = molecular target: T1, Furin (Homo sapiens, UniProt P09958); assay: Inhibition of recombinant soluble human furin using pyroGlu-Arg-Thr-Lys-Arg-methyl-coumaryl-7-amide as substrate measured after 1 hr
T1 sequence (P09958 whole entry): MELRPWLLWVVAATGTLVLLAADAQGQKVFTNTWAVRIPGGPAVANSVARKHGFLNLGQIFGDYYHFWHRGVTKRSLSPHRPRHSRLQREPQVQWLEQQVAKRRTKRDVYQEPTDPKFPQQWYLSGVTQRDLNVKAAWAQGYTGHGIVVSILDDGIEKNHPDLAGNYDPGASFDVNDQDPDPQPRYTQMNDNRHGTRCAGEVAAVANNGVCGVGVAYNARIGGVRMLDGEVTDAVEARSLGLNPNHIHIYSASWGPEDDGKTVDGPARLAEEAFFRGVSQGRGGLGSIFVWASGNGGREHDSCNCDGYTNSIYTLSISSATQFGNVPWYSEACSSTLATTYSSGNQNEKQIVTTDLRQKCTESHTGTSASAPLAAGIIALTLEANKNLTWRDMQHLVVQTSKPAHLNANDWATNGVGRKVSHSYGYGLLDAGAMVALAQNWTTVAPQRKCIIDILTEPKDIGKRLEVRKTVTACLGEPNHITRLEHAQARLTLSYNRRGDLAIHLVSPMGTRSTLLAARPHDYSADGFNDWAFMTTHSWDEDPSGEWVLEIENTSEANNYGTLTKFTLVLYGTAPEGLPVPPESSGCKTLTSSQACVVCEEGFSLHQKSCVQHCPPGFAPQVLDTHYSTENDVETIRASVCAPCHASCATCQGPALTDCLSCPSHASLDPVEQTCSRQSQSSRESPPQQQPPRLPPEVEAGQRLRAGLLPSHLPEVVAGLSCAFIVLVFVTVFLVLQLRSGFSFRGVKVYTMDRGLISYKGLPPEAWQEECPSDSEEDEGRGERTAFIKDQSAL
How it was run: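 Soluble human recombinant furin was tested in a competitive kinetic assay. Ki is reported as the mean ± SD of at least two independent experiments.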

[3] = Half life in CD1 mouse plasma by LC-MS/MS analysis; format: ADME, cell-free; settings: for half-life: CD1, mouse; how it was run: as §1
[4] = molecular target: T2, Proprotein convertase subtilisin/kexin type 6 (Homo sapiens) (UniProt P29122); assay: Inhibition of recombinant soluble human PACE4 using pyroGlu-Arg-Thr-Lys-Arg-methyl-coumaryl-7-amide as substrate measured after 1 hr
T2 sequence (whole entry): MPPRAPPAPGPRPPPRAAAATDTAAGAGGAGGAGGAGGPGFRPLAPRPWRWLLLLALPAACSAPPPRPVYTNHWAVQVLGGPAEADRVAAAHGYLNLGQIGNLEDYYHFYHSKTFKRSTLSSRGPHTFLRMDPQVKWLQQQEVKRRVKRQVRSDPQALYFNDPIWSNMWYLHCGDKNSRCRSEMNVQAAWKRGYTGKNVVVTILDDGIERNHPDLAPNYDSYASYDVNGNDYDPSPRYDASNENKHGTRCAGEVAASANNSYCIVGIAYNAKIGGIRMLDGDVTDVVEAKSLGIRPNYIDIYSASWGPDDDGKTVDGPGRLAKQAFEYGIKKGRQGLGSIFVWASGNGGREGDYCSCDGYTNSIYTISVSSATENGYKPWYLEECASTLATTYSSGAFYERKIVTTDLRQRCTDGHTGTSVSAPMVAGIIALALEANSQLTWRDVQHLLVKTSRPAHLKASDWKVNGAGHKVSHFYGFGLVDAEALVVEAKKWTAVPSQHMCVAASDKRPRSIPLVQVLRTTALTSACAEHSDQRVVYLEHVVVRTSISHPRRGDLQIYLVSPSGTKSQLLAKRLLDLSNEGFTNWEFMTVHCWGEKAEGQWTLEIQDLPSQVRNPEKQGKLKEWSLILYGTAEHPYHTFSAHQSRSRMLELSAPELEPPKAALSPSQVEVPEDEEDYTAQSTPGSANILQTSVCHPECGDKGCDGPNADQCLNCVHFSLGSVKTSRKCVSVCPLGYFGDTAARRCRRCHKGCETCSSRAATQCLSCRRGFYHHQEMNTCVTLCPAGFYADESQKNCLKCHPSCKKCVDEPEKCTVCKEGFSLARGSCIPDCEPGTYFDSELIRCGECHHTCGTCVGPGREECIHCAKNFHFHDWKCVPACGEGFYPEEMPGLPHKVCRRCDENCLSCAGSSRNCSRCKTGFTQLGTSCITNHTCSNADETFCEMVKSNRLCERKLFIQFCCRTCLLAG

[5] = molecular target: Proprotein convertase subtilisin/kexin type 5 (Homo sapiens) (UniProt Q92824); assay: Inhibition of recombinant soluble human PC5 using pyroGlu-Arg-Thr-Lys-Arg-methyl-coumaryl-7-amide as substrate measured after 1 hr
Proprotein convertase subtilisin/kexin type 5 (Homo sapiens), sequence (Q92824 whole entry): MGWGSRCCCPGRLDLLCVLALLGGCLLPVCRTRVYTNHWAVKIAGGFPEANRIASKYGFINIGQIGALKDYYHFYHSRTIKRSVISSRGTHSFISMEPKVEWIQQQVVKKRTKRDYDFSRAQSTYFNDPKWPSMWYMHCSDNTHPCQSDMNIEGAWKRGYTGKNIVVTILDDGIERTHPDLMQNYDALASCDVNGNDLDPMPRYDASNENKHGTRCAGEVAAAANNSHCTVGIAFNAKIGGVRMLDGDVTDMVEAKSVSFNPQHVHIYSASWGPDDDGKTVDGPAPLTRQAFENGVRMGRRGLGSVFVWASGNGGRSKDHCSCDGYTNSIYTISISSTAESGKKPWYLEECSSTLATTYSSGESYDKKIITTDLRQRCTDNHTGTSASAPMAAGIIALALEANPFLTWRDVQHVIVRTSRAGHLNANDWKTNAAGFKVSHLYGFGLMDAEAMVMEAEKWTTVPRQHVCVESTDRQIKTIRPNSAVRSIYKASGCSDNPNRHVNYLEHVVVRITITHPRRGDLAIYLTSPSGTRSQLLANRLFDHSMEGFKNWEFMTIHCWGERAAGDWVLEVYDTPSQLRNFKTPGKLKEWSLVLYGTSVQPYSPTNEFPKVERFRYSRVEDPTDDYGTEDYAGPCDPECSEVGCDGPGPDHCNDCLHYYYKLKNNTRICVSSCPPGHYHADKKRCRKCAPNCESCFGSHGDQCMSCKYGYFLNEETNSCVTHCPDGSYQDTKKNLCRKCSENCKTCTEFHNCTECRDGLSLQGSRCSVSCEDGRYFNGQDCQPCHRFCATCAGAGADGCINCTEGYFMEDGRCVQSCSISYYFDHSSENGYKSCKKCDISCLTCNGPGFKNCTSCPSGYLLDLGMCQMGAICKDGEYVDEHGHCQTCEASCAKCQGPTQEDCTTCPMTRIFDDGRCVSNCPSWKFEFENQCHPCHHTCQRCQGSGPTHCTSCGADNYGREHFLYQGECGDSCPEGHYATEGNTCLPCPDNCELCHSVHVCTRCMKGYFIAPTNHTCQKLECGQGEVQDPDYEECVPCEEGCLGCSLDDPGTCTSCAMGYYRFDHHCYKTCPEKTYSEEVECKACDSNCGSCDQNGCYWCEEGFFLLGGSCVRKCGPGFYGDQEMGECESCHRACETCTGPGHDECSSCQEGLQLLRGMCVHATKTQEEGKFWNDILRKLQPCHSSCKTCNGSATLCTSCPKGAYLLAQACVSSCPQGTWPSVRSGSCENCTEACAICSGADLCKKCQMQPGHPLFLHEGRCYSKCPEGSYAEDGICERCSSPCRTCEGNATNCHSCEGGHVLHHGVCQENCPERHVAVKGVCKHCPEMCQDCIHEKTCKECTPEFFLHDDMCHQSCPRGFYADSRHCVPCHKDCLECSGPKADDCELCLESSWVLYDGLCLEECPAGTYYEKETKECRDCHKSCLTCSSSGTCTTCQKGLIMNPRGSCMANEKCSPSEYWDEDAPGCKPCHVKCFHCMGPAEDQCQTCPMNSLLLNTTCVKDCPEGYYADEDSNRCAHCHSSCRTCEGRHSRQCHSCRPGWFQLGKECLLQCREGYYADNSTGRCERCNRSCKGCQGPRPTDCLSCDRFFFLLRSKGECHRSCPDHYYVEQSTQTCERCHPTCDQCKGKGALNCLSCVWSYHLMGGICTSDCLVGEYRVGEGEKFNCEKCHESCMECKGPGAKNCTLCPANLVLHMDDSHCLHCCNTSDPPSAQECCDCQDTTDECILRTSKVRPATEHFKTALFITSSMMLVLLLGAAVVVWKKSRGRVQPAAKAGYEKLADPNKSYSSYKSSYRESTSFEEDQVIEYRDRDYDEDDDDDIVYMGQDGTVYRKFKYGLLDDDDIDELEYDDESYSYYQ

[6] = molecular target: T3, Proprotein convertase subtilisin/kexin type 7 (Homo sapiens) (UniProt Q16549); assay: Inhibition of recombinant soluble human PC7 using pyroGlu-Arg-Thr-Lys-Arg-methyl-coumaryl-7-amide as substrate measured after 1 hr
T3 sequence (whole entry): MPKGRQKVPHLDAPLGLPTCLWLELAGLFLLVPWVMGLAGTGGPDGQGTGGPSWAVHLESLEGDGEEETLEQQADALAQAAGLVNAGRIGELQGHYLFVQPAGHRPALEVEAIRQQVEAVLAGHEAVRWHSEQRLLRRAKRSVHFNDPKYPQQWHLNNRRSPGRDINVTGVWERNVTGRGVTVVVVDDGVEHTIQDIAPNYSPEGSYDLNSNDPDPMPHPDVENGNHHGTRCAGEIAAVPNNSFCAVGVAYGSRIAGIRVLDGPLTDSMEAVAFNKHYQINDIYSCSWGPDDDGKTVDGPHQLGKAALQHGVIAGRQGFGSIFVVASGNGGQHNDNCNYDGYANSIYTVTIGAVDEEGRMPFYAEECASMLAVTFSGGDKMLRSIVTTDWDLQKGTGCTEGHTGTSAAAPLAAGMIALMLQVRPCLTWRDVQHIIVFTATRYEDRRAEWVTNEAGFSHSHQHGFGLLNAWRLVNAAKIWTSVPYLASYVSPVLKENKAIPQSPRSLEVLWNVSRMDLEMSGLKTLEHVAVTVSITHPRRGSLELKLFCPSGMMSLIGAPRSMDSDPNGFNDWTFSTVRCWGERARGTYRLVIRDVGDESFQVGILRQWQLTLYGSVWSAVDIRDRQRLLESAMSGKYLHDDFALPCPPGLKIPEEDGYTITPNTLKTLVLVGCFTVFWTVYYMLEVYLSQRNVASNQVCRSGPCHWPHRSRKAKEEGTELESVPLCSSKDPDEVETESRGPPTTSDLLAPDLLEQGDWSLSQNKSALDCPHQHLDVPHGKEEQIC

Furin [7] = molecular target: T1, Furin; assay: Potency index, ratio of CF1 Ki to test compound Ki for recombinant soluble human furin using pyroGlu-Arg-Thr-Lys-Arg-methyl-coumaryl-7-amide as substrate measured after 1 hr

CC[C@H](NC(=O)[C@H](CCCNC(=N)N)NC(=O)[C@H](C)NC(=O)[C@H]1CCCN1C(C)=O)C(=O)N[C@@H](CCCNC(=N)N)C(=O)N[C@@H](CCCCN)C(=O)N[C@@H](CCCCN)C(=O)N[C@@H](CCCNC(=N)N)C(=O)N[C@H](C(N)=O)[C@@H](C)O
remaining at 2 min [1]: 25%
Ki (Furin [2]): 11 nM
half-life [3]: 66.6 s

CC(=O)N[C@@H](CCCNC(=N)N)C(=O)N[C@@H](C)C(=O)N[C@@H](CCCNC(=N)N)C(=O)N[C@@H](CC(N)=O)C(=O)N[C@@H](CCCNC(=N)N)C(=O)N[C@@H](CCCCN)C(=O)N[C@@H](CCCCN)C(=O)N[C@@H](CCCNC(=N)N)C(=O)N[C@H](C(N)=O)[C@@H](C)O
Ki (Furin [2]): 18 nM
inhibition [4]: Active
inhibition [5]: Active
inhibition [6]: inactive

CC(=O)N[C@@H](CCCNC(=N)N)C(=O)N[C@@H](C)C(=O)N[C@@H](CCCNC(=N)N)C(=O)N[C@@H](CCCNC(=N)N)C(=O)N[C@@H](CCCNC(=N)N)C(=O)N[C@@H](CCCCN)C(=O)N[C@@H](CCCCN)C(=O)N[C@@H](CCCNC(=N)N)C(=O)N[C@H](C(N)=O)[C@@H](C)O
Ki (Furin [2]): 15 nM
inhibition [4]: Active
inhibition [5]: Active
inhibition [6]: inactive
t1/2 ([3]; mouse): 212 s

CC[C@H](C)[C@H](NC(=O)[C@H](CCCNC(=N)N)NC(=O)[C@H](C)NC(=O)[C@@H]1CCCN1C(C)=O)C(=O)N[C@@H](CCCNC(=N)N)C(=O)N[C@@H](CCCCN)C(=O)N[C@@H](CCCCN)C(=O)N[C@@H](CCCNC(=N)N)C(=O)N[C@H](C(N)=O)[C@@H](C)O (Ac-PARIRKKRT-NH2)
remaining at 2 min [1]: 15%
Ki (Furin [2]): 8 nM
half-life [3]: 44.4 s

CC(=O)N[C@@H](CCCNC(=N)N)C(=O)N[C@@H](C)C(=O)N[C@@H](CCCNC(=N)N)C(=O)N[C@@H](Cc1ccccc1)C(=O)N[C@@H](CCCNC(=N)N)C(=O)N[C@@H](CCCCN)C(=O)N[C@@H](CCCCN)C(=O)N[C@@H](CCCNC(=N)N)C(=O)N[C@H](C(N)=O)[C@@H](C)O
Ki (Furin [2]): 21 nM
inhibition [4]: Active
inhibition [5]: Active
inhibition [6]: inactive
half-life [3]: 19.2 s

CC(=O)N[C@@H](CCCNC(=N)N)C(=O)N[C@@H](C)C(=O)N[C@@H](CCCNC(=N)N)C(=O)N[C@H](C(=O)N[C@@H](CCCNC(=N)N)C(=O)N[C@@H](CCCCN)C(=O)N[C@@H](CCCCN)C(=O)N[C@@H](CCCNC(=N)N)C(=O)N[C@H](C(N)=O)[C@@H](C)O)C(C)C
Ki (Furin [2]): 7 nM
Ratio Ki (Furin [7]): 2

CC[C@H](C)[C@H](NC(=O)[C@H](CCCNC(=N)N)NC(=O)[C@H](C)NC(=O)[C@H](CCCNC(=N)N)NC(C)=O)C(=O)N[C@@H](CCCNC(=N)N)C(=O)N[C@@H](CCCCN)C(=O)N[C@@H](CCCCN)C(=O)N[C@@H](CCCNC(=N)N)C(=O)N[C@H](C(N)=O)[C@@H](C)O
Ki (Furin [2]): 6 nM
inhibition [4]: Active
inhibition [5]: Active
inhibition [6]: inactive
Ratio Ki (Furin [7]): 2

CC(=O)N[C@@H](CCCNC(=N)N)C(=O)N[C@@H](C)C(=O)N[C@@H](CCCNC(=N)N)C(=O)N[C@@H](CCCCN)C(=O)N[C@@H](CCCNC(=N)N)C(=O)N[C@@H](CCCCN)C(=O)N[C@@H](CCCCN)C(=O)N[C@@H](CCCNC(=N)N)C(=O)N[C@H](C(N)=O)[C@@H](C)O
Ki (Furin [2]): 7 nM
Ratio Ki (Furin [7]): 2
